# Bioassay records (PubChem)
# The list is not random: actives were taken first. Their share in the collection is about 1.9%.
# DENV2 CPE rescue: DENV2-induced cell death inhibition; actives 1.7% (n = 350,000); CPE inhibition, % at 9.99 µM; DENV2-infected cells, cytopathic effect rescue, plate reader; AID 651640; in the data active = CPE inhibition above about 20%, passing the limit was not always enough; tested in BHK-21 cells;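 also: 0% = median of neutral control wells and 100% = median of positive control wells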
# XiGFP reactiv: X-chromosome reactivation activator; actives 0.055% (n = 360,000); AID 743238; activation, % at 7.58 µM; XiGFP mouse fibroblasts, % GFP-positive cells imaging, 3 d; cells co-treated with 5-aza-dC sensitizer; scaled so ellipticine positive control = 100%;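 active = mean normalized replicate activation at least 10% and every replicate at or above 10%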;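 also: 0% = median of on-plate neutral control wells and 100% = ellipticine 6 µM median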
#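 System: 68-5-11 XiGFP fibroblast line; Timing: 3 days compound exposure; Compound dosing: one concentration, pinned; Benchmarks: positive control ellipticine, 6 µM final; Buffer or medium: DMEM containing 5-aza-dC.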
# Cneo AK release: Cryptococcus neoformans lysis via adenylate kinase release; lysis activity, % at 15 µM; C. neoformans lysis, adenylate kinase release luminescence, 4 h; normalised: neutral wells 0, clomiphene wells 100; actives 0.2% (n = 360,000); AID 651654;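 active = mean lysis activity across replicates of at least 80%, whatever share of replicates individually reach that level; inactive = mean lysis activity below 80%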
#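 Material – log-phase Cryptococcus neoformans yeast cells · Input – 5 × 10^6 yeast cells/mL · Medium – fresh YPD growth medium · Doses – single compound concentration per well · Timing – static 4 h at 37 °C with compound, 1 h detection · Detection – adenylate kinase release luminescence · Read-out – signal increase indicating cell lysis · Control set – Clomiphene as positive lysis control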
# CFTR F508del cor: correctors of CFTR F508del function in bronchial epithelial cells; CFBE cells, YFP halide quenching; stimulated with forskolin plus potentiator P3; % fluorescence drop versus neutral controls; activity (quench increase), % at 7.58 µM; actives 0.36% (n = 350,000); AID 720511;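 active = mean added fluorescence quench of at least 8% versus neutral control, with both replicates also reaching 8%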;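 also: cells transiently co-express mutant CFTR-F508del with the halide-sensitive YFP; corrector assay measuring rescue of mutant channel to the surface after 24 h compound exposure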
# PGC1a acetyl inh: modulators of PGC1a acetylation; actives 0.17% (n = 350,000); AID 651687; inhibition, % at 15.6 µM; U2OS PGC1a acetylation, AlphaScreen anti-acetyl-lysine; with virally co-expressed GCN5 acetyltransferase;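 active = every replicate shows inhibition of at least 40%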;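 also: 0% = neutral control wells and 100% = positive control wells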
# FN deposition inh: fibronectin deposition inhibition; AH1F fibroblasts, Alexa488-fibronectin deposition fluorescence, overnight; inhibition, % at 12.6 µM; actives 0.086% (n = 350,000);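 active = mean inhibition across replicates of 30% or more, regardless of how many single replicates reach that level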;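 also: positive control wells lacked labelled fibronectin entirely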
#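 Material: AH1F fibroblast monolayer depositing Alexa488-labelled fibronectin into matrix | Input: 10000 AH1F cells/well | Medium: DMEM plus 2% serum, read in PBS | Reagent: Alexa488-fibronectin, 24 nM final in well | Compound dosing: One dose per compound, pinned | Schedule: 1 h adhesion, overnight exposure | Measured by: Fluorescence at 485 nm excitation, 525 nm emission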
# Active calls of the source: *; x = not tested or not shown.
SMILES,DENV2 CPE rescue,XiGFP reactiv,Cneo AK release,CFTR F508del cor,PGC1a acetyl inh,FN deposition inh
COc1ccc2c3c([nH]c2c1)[C@@H](CO)N(C(=O)c1cccc(F)c1)CC31CCN(C(=O)c2cccc(F)c2)CC1,21.7*,0.2,x,-10.1,x,x
COc1ccc(N(C(=O)CCl)C(C(=O)NCCc2ccccc2)c2cccs2)cc1 (configuration not stated),1.9,5.4,1.6,-4.8,60.9*,25.0
CC(C)(C)c1ccc(/C=C/C(=O)c2ccc(NC3=NCCCS3)cc2)cc1,9.6,0.0,x,8.3*,x,2.2
COc1ccc(/C=N/NC(=O)c2c(C)nc3ccc(Br)cn23)cc1OC,-2.8,-0.1,x,10.4*,14.1,4.6
CCOc1ccc(/C=N/n2nnnc2N)cc1OCC,27.5*,0.2,-1.9,0.0,-3.7,8.6
COC(=O)C1=C(C)N(Cc2ccccc2C(F)(F)F)C(=NCc2ccccc2)NC1CCc1ccccc1 (configuration not stated),90.7*,-0.1,x,3.8,x,2.1
COc1ccc(C#Cc2ccc3c(c2)[C@@H]2[C@@H](CCN2S(=O)(=O)c2cccc(OC)c2)[C@@H](CO)N3)cc1,14.0,0.0,-1.7,2.3,-3.1,-10.8
CCCN1C[C@H](C)[C@H](OC)CN(C)C(=O)c2cc(NC(=O)CC(F)(F)F)ccc2OC[C@H]1C,-3.6,0.2,x,2.7,-0.2,-0.5
Cc1noc(C)c1NC(=O)N(C)C[C@@H]1Oc2c(NC(=O)c3ccc(-c4nccs4)cc3)cccc2C(=O)N([C@H](C)CO)C[C@@H]1C,33.2*,-1.0,51.2,-4.2,-6.5,-9.2
CN(C)C(CNC(=O)c1ccccc1C(F)(F)F)c1ccco1 (configuration not stated),0.6,-0.1,2.5,2.8,x,-3.1
Cc1noc(C)c1NC(=O)Nc1ccc2c(c1)C(=O)N([C@H](C)CO)C[C@@H](C)[C@@H](CN(C)Cc1ccc(C(=O)Nc3ccccc3N)cc1)O2,0.0,0.0,x,-1.5,5.9,x
Cc1nc(N(C)C)c2sc(=S)n(C)c2n1,37.6*,0.2,1.0,-2.1,6.0,-0.1
Cc1noc(C)c1NC(=O)N(C)C[C@H]1Oc2ncc(C#CCN(C)C)cc2C(=O)N([C@H](C)CO)C[C@H]1C,-9.6,1.1,-0.2,-3.9,7.7,x
C[C@@H]1CCCCO[C@H](CN(C)S(C)(=O)=O)[C@@H](C)CN([C@@H](C)CO)C(=O)c2cc(NC(=O)Nc3ccc(C(F)(F)F)cc3)ccc2O1,3.2,-1.2,-1.8,3.6,-2.7,x
CNC(=O)C[C@@H]1CC[C@@H]2[C@H](COc3ccc(NC(=O)Nc4ccc(Cl)cc4)cc3C(=O)N2C)O1,4.3,0.5,-1.0,0.9,2.1,6.3
Cc1ccc(S(=O)(=O)N2[C@@H](c3ccc(Br)cc3)C(C(=O)O)=CC[C@H]2c2ccc(C(C)C)cc2)cc1,23.3*,0.0,-2.7,3.4,8.1,-5.4
C[C@@H]1CN([C@H](C)CO)C(=O)Cc2cc(NC(=O)NC3CCCCC3)ccc2O[C@@H]1CN(C)Cc1ccc(C(=O)Nc2ccccc2N)cc1,28.3*,-1.3,x,-1.9,-0.2,x
CCOc1ccc(OCC(=O)N(C)c2c(N)n(Cc3ccccc3)c(=O)[nH]c2=O)cc1,24.7*,0.0,x,1.8,x,2.9
CC1(C)CCN2CCC(C)(C)c3c(O)ccc1c32,-15.0,80.1*,-0.8,37.9*,x,-10.2
CO[C@@H]1CN(C)C(=O)c2cc(NC(C)=O)ccc2OC[C@H](C)N(Cc2nccs2)C[C@H]1C,-3.9,0.2,0.1,1.7,7.0,-8.2
COc1cccc(C(=O)N[C@H](C(=O)N2CCC[C@H]2C(=O)NCCc2ccccc2Cl)C2CCCCC2)c1,28.6*,0.1,x,-0.5,x,1.5
C[C@@H]1CCCCO[C@@H](CN(C)C(=O)c2ccccc2)[C@H](C)CN([C@H](C)CO)C(=O)c2cc(NS(=O)(=O)c3cccs3)ccc2O1,10.1,0.0,-1.2,5.2,x,-4.0
C[C@@H]1CN([C@H](C)CO)S(=O)(=O)c2ccc(C#CC3CC3)cc2O[C@H]1CN(C)C(=O)c1cnccn1,2.7,0.2,-7.5,-6.2,-2.7,x
C[C@H](CO)N1C[C@H](C)[C@H](CN(C)CC2CC2)Oc2c(NC(=O)Nc3ccccc3)cccc2C1=O,-1.3,-1.4,-3.2,3.1,-13.6,-1.2
CC1(C(=O)NCc2ccccc2)CN(S(C)(=O)=O)CC(=O)N1CCc1ccccc1F (configuration not stated),74.3*,0.4,x,3.0,x,15.7
SMILES,DENV2 CPE rescue,XiGFP reactiv,Cneo AK release,CFTR F508del cor,PGC1a acetyl inh,FN deposition inh
CN(C(=O)COC(=O)c1ccc([N+](=O)[O-])cc1)c1ccccc1,-3.3,-0.1,x,-0.6,2.9,-5.2
COc1ccc(-c2cnc3c(c2)C(=O)N([C@H](C)CO)C[C@@H](C)[C@H](CN(C)C(=O)C2CCCCC2)O3)cc1,7.4,-0.2,-4.1,0.7,17.4,x
C[C@@H]1CN([C@H](C)CO)S(=O)(=O)c2ccc(-c3cccc(C#N)c3)cc2O[C@H]1CN(C)C(=O)c1ccncc1,2.2,-0.3,-1.9,-3.1,5.6,x
C[C@H]1CN([C@@H](C)CO)C(=O)c2cccc(NC(=O)Nc3ccc4c(c3)OCO4)c2O[C@H]1CN(C)Cc1ccc(C(F)(F)F)cc1,0.7,0.1,0.3,0.3,-11.8,x
COc1ccc(-c2cc(C3CCN(C(=O)OC(C)(C)C)CC3)[nH]n2)cc1,-5.1,0.0,x,1.7,15.1,12.7
C[C@@H]1CN([C@@H](C)CO)C(=O)c2cccc(NS(=O)(=O)c3ccc(F)cc3)c2O[C@@H]1CN(C)Cc1ccc(C(=O)Nc2ccccc2N)cc1,-6.7,0.9,4.9,2.4,-42.1,x
CCCN1C[C@H](C)[C@H](OC)CN(C)C(=O)c2cc(NS(=O)(=O)c3cn(C)cn3)ccc2OC[C@@H]1C,90.0*,0.1,0.1,0.6,1.4,-1.1
COc1ccc(-c2ccc(C3[C@@H]4CN(C(=O)Nc5ccccc5F)C[C@H]3N4)cc2)cc1 (some centres not stated),3.4,0.0,x,-1.4,-5.6,15.4
CCC(=O)Nc1ccc2c(c1)C(=O)N(C)[C@H]1CC[C@H](CC(=O)N[C@H](C)c3ccccc3)O[C@@H]1CO2,-7.6,0.1,x,-1.1,-9.6,7.4
Cc1cc(C(=O)O/N=C(\N)c2ccc(C(C)(C)C)cc2)no1,65.2*,0.0,19.5,0.2,-0.4,9.4
COc1ccc2c3c(n(C)c2c1)[C@@H](CO)N(C(=O)C1CC1)CC31CCN(Cc2cccc(F)c2)CC1,-24.9,0.1,x,5.8,0.2,-1.4
Cc1noc(C)c1NC(=O)Nc1ccc2c(c1)C(=O)N([C@@H](C)CO)C[C@H](C)[C@H](CN(C)Cc1ccccc1)O2,23.2*,0.1,-1.0,-1.7,x,x
CO[C@H]1CN(C)C(=O)c2ccc(NS(=O)(=O)c3ccc(Oc4ccccc4)cc3)cc2OC[C@H](C)NC[C@H]1C,21.8*,0.7,-0.8,-1.7,-4.4,-13.1
CC(C(=O)NCc1ccccc1)n1c(CSCCOc2ccccc2)nc2ccccc21 (configuration not stated),40.3*,0.1,x,-1.0,x,3.8
C=C/C=C/[C@@H]1C(=C)CN2[C@H]1[C@H](Cc1ccccc1)OC(=O)C21CCCC1,-1.8,x,-7.3,0.5,2.6,x
CCOc1ccc(C(=O)N/N=C(\c2ccccc2)c2ccccn2)cc1,x,x,1.1,x,80.3*,x
